Laboratory results taken from ChEMBL document CHEMBL1149778, “Synthesis of some novel 2,4-disubstituted thiazoles as possible antimicrobial agents” (2008).
Values after ≈ are worked out from the molar mass of the structure shown.

What was measured:
Bacillus subtilis [1] = assay: Antibacterial activity against Bacillus subtilis after 16 to 18 hrs by serial plate dilution method; type: functional
Procedure, shortened: (§1)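 MIC by broth serial dilution: compound serially diluted in Mueller-Hinton broth, tubes adjusted to […] with phosphate buffer. Standardized bacterial suspension inoculated, incubated 16-18 h at 37 °C. MIC read as the lowest concentration with no visible growth.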

Aspergillus flavus [2] = assay: Antifungal activity against Aspergillus flavus NCIM No.524 by serial plate dilution method; type: functional
Bacillus subtilis [3] = assay: Antibacterial activity against Bacillus subtilis assessed as zone of inhibition after 16 to 18 hrs by serial plate dilution method; type: functional
Procedure, shortened: (§2)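 Agar well diffusion: 20 ml agar per dish seeded with bacterial suspension, excess decanted, dishes held 1 h at 37 °C. Wells punched, compounds in DMSO added at their MIC levels, DMSO wells as control. Zone of inhibition measured.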

Pseudomonas aeruginosa [4] = assay: Antibacterial activity against Pseudomonas aeruginosa ATTC 27853 after 16 to 18 hrs by serial plate dilution method; type: functional; settings: ATCC27853; procedure, shortened: as §1
Pseudomonas aeruginosa [5] = assay: Antibacterial activity against Pseudomonas aeruginosa ATTC 27853 assessed as zone of inhibition after 16 to 18 hrs by serial plate dilution method; type: functional, ATCC27853; procedure, shortened: as §2
Talaromyces marneffei [6] = assay: Antifungal activity against Penicillium marneffei by serial plate dilution method; type: functional
Aspergillus flavus [7] = assay: Antifungal activity against Aspergillus flavus NCIM No.524 assessed as zone of inhibition by serial plate dilution method; type: functional
Procedure, shortened: (§3)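 Sabouraud agar (peptone, D-glucose, agar; pH 5.7), 20 ml per dish, lawned with a saline spore suspension from a loopful of fungus. Excess decanted, plates dried 1 h at 37 °C. Wells punched and compounds in DMSO added, DMSO as control. Triplicate plates, 37 °C for 3-4 days; inhibition-zone diameter measured.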

Staphylococcus aureus [8] = assay: Antibacterial activity against Staphylococcus aureus ATTC 25923 after 16 to 18 hrs by serial plate dilution method; type: functional; procedure, shortened: as §1
Talaromyces marneffei [9] = assay: Antifungal activity against Penicillium marneffei assessed as zone of inhibition by serial plate dilution method; type: functional; procedure, shortened: as §3
[10] = test system: Trichophyton mentagrophytes; assay: Antifungal activity against Trichophyton mentagrophytes by serial plate dilution method; type: functional
Staphylococcus aureus [11] = assay: Antibacterial activity against Staphylococcus aureus ATTC 25923 assessed as zone of inhibition after 16 to 18 hrs by serial plate dilution method; type: functional; procedure, shortened: as §2
Aspergillus fumigatus [12] = assay: Antifungal activity against Aspergillus fumigatus NCIM No.902 assessed as zone of inhibition by serial plate dilution method; type: functional; procedure, shortened: as §3
Escherichia coli [13] = assay: Antibacterial activity against Escherichia coli ATTC 25922 assessed as zone of inhibition after 16 to 18 hrs by serial plate dilution method; type: functional, ATCC25922; procedure, shortened: as §2
Aspergillus fumigatus [14] = assay: Antifungal activity against Aspergillus fumigatus NCIM No.902 by serial plate dilution method; type: functional
Escherichia coli [15] = assay: Antibacterial activity against Escherichia coli ATTC 25922 after 16 to 18 hrs by serial plate dilution method; type: functional; settings: ATCC25922; procedure, shortened: as §1
[16] = test system: Trichophyton mentagrophytes; assay: Antifungal activity against Trichophyton mentagrophytes assessed as zone of inhibition by serial plate dilution method; type: functional; procedure, shortened: as §3

SMILES	MIC (Bacillus subtilis [1])	MIC (Aspergillus flavus [2])	inhibition zone (IZ) (Bacillus subtilis [3])	MIC (Pseudomonas aeruginosa [4])	inhibition zone (IZ) (Pseudomonas aeruginosa [5])	MIC (Talaromyces marneffei [6])	inhibition zone (IZ) (Aspergillus flavus [7])	MIC (Staphylococcus aureus [8])	inhibition zone (IZ) (Talaromyces marneffei [9])	MIC [10]	inhibition zone (IZ) (Staphylococcus aureus [11])	inhibition zone (IZ) (Aspergillus fumigatus [12])	inhibition zone (IZ) (Escherichia coli [13])	MIC (Aspergillus fumigatus [14])	MIC (Escherichia coli [15])	inhibition zone (IZ) [16]
Clc1cc(Cl)c(Cl)c(-c2nc(-c3cccnc3)cs2)c1	12.5 µg/mL (≈ 36.6 µM)	6.25 µg/mL (≈ 18.3 µM)	11 mm	25 µg/mL (≈ 73.2 µM)	<10 mm	6.25 µg/mL (≈ 18.3 µM)	16 mm	12.5 µg/mL (≈ 36.6 µM)	16 mm	6.25 µg/mL (≈ 18.3 µM)	11 mm	16 mm	11 mm	6.25 µg/mL (≈ 18.3 µM)	12.5 µg/mL (≈ 36.6 µM)	16 mm
COc1ccc(-c2csc(N/N=C/c3cc(Cl)cc(Cl)c3Cl)n2)cc1	25 µg/mL (≈ 60.6 µM)	25 µg/mL (≈ 60.6 µM)	<10 mm	25 µg/mL (≈ 60.6 µM)	<10 mm	25 µg/mL (≈ 60.6 µM)	<10 mm	25 µg/mL (≈ 60.6 µM)	<10 mm	12.5 µg/mL (≈ 30.3 µM)	<10 mm	<10 mm	<10 mm	25 µg/mL (≈ 60.6 µM)	25 µg/mL (≈ 60.6 µM)	11 mm
Clc1cc(Cl)c(Cl)c(/C=N/Nc2nc(-c3ccc(-c4ccccc4)cc3)cs2)c1	6.25 µg/mL (≈ 13.6 µM)	6.25 µg/mL (≈ 13.6 µM)	16 mm	25 µg/mL (≈ 54.5 µM)	<10 mm	6.25 µg/mL (≈ 13.6 µM)	16 mm	6.25 µg/mL (≈ 13.6 µM)	16 mm	6.25 µg/mL (≈ 13.6 µM)	16 mm	16 mm	<10 mm	6.25 µg/mL (≈ 13.6 µM)	25 µg/mL (≈ 54.5 µM)	16 mm
O=[N+]([O-])c1ccc(-c2csc(N/N=C/c3cc(Cl)cc(Cl)c3Cl)n2)cc1	6.25 µg/mL (≈ 14.6 µM)	25 µg/mL (≈ 58.5 µM)	16 mm	25 µg/mL (≈ 58.5 µM)	<10 mm	25 µg/mL (≈ 58.5 µM)	<10 mm	6.25 µg/mL (≈ 14.6 µM)	<10 mm	25 µg/mL (≈ 58.5 µM)	16 mm	<10 mm	<10 mm	25 µg/mL (≈ 58.5 µM)	25 µg/mL (≈ 58.5 µM)	<10 mm
Clc1ccc(-c2csc(N/N=C/c3cc(Cl)cc(Cl)c3Cl)n2)cc1	25 µg/mL (≈ 59.9 µM)	12.5 µg/mL (≈ 30 µM)	<10 mm	25 µg/mL (≈ 59.9 µM)	<10 mm	12.5 µg/mL (≈ 30 µM)	11 mm	25 µg/mL (≈ 59.9 µM)	11 mm	12.5 µg/mL (≈ 30 µM)	<10 mm	11 mm	11 mm	12.5 µg/mL (≈ 30 µM)	12.5 µg/mL (≈ 30 µM)	11 mm
Clc1cc(Cl)c(Cl)c(-c2nc(CN3CCOCC3)cs2)c1	12.5 µg/mL (≈ 34.4 µM)	25 µg/mL (≈ 68.7 µM)	11 mm	25 µg/mL (≈ 68.7 µM)	<10 mm	12.5 µg/mL (≈ 34.4 µM)	<10 mm	12.5 µg/mL (≈ 34.4 µM)	11 mm	25 µg/mL (≈ 68.7 µM)	11 mm	<10 mm	11 mm	25 µg/mL (≈ 68.7 µM)	12.5 µg/mL (≈ 34.4 µM)	<10 mm
